Test results taken from ChEMBL document CHEMBL1938344, “Antiangiogenic activity of 3,4-seco-cycloartane triterpenes from Thai Gardenia spp. and their semi-synthetic analogs” (Bioorg Med Chem Lett, 2012).
Activity calls are given as the source filed them. No cut-off for these calls is given here.

Experiments:
[1] = system: Aorta; assay: Antiangiogenic activity in Wistar rat thoracic aortic rings assessed as inhibition of microvessel sprouting at 25 uM after 7 days by phase-contrst microscopy; assay type: functional; conditions: 168 h
In short: (§1)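 Thoracic aorta from six-week-old SPF male Wistar rat, everted, cut into 1-mm rings, embedded in porcine tendon collagen gel (30 min, 37 °C). Rings overlaid with RPMI 1640 plus 1% TIS+ containing compound doses or DMSO; 7 days at 37 °C, 5% CO2. Sprout length from cut end to capillary mid-point by phase-contrast microscopy; mean ± SD, n = 6.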

[2] = biological target: T1, Mitogen-activated protein kinase; ERK1/ERK2 (Homo sapiens) (UniProt P27361+P28482); assay: Inhibition of VEGF-induced Erk1/2 phosphorylation in HUVEC pretreated for 60 mins prior VEGF stimulation measured after 10 mins by Western blotting; assay type: protein assay
T1 sequence (P27361 whole entry, looked up): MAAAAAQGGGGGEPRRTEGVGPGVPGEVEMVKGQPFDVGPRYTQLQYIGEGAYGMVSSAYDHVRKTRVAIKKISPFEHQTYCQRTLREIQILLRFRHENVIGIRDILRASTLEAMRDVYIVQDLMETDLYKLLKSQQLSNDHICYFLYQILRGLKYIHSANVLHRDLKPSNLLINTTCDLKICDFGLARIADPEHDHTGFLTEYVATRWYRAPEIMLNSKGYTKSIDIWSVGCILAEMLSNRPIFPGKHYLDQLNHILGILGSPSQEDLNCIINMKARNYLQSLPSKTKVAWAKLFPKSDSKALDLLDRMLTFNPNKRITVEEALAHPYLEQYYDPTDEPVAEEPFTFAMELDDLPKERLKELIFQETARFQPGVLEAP
T1 sequence (P28482 whole entry, looked up): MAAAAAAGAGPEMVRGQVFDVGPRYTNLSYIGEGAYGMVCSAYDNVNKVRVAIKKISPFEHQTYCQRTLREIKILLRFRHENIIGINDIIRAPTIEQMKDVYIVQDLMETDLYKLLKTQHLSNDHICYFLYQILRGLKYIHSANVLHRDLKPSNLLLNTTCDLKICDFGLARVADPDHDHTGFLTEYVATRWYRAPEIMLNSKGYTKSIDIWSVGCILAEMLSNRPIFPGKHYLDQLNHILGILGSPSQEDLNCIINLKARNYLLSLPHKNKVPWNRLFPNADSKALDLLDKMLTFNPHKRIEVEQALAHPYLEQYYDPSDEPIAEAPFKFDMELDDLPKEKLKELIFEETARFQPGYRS
In short: (§2)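 Cells pretreated 1 h with 0–10 µM compound or DMSO, then stimulated with VEGF (10 ng/mL) for 10 min, PBS-washed, lysed with M-PER, protein by microBCA. Blots probed for phospho-Erk1/2 or phospho-Akt (4 °C overnight) and total Erk1/2 or Akt (room temperature); chemiluminescent detection; mean ± SD, n = 3.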

[3] = system: HUVEC; assay: Antiangiogenic activity in HUVEC assessed as inhibition of tubule formation at 20 uM after 12 hrs by inverted light microscopy; assay type: functional, cell-based; conditions: Homo sapiens
In short: (§3)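 Cells suspended in HuMedia EG2 with graded doses or DMSO vehicle, seeded onto solidified Matrigel and incubated 12 h at 37 °C, 5% CO2. Capillary-like tube length measured microscopically against vehicle control; mean ± SD, n = 5.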

[4] = system: Aorta; assay: Antiangiogenic activity in Wistar rat thoracic aortic rings assessed as inhibition of microvessel sprouting after 7 days by phase-contrst microscopy; assay type: functional, tissue-based; in short: as §1
[5] = biological target: T1, Mitogen-activated protein kinase; ERK1/ERK2 (Homo sapiens); assay: Inhibition of VEGF-induced Erk1/2 phosphorylation in HUVEC at 2.5 to 10 uM pretreated for 60 mins prior VEGF stimulation measured after 10 mins by Western blotting; assay type: protein assay; conditions: TDE = time-dependent effect; in short: as §2
[6] = system: HUVEC; assay: Inhibition of VEGF-induced Akt phosphorylation in HUVEC at 2.5 to 10 uM pretreated for 60 mins prior VEGF stimulation measured after 10 mins by Western blotting; assay type: cell-based; conditions: Homo sapiens; in short: as §2
[7] = system: HUVEC; assay: Antiangiogenic activity in HUVEC assessed as inhibition of cell proliferation after 72 hrs by WST-8-based spectrophotometry; assay type: functional; conditions: Homo sapiens
In short: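 Cells seeded in HuMedia EG2, 24 h at 37 °C, 5% CO2, then fresh medium with graded doses or DMSO vehicle for 72 h. Proliferation read by WST-8 at 450 nm; mean ± SD, n = 5; IC50 from dose–response.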

[8] = system: HUVEC; assay: Antiangiogenic activity in HUVEC assessed as inhibition of tubule formation after 12 hrs by inverted light microscopy; assay type: functional, cell-based; conditions: Homo sapiens; in short: as §3
[9] = system: HUVEC; assay: Antiangiogenic activity in HUVEC assessed as inhibition of VEGF-induced cell migration at 50 uM after 6 hrs by boyden chamber assay; assay type: functional, cell-based; conditions: Homo sapiens
[10] = system: HUVEC; assay: Antiangiogenic activity in HUVEC assessed as inhibition of tubule formation at 5 uM after 12 hrs by inverted light microscopy; assay type: functional, cell-based; conditions: Homo sapiens; in short: as §3

Structure (SMILES)	inhibition at 25 µM [1] [%]	further results
C=C1C(=O)O[C@@H]2C[C@@H]3[C@]4(CC[C@]5(C)[C@@H]([C@H](C)CC/C=C(\C)C=O)CC[C@@]35C)C[C@]4(CCC(=O)Oc3ccccc3)[C@H]12	10	
C=C1C(=O)O[C@@H]2C[C@@H]3[C@]4(CC[C@]5(C)[C@@H]([C@H](C)CC/C=C(\C)C=O)CC[C@@]35C)C[C@]4(CCC(=O)N[C@@H](Cc3ccccc3)C(=O)OC)[C@H]12	10	
C=C1C(=O)O[C@@H]2C[C@@H]3[C@]4(CC[C@]5(C)[C@@H]([C@H](C)CC/C=C(\C)C=O)CC[C@@]35C)C[C@]4(CCC(=O)NC(C)(C)C)[C@H]12	10	
C=C1C(=O)O[C@@H]2C[C@@H]3[C@]4(CC[C@]5(C)[C@@H]([C@H](C)CC/C=C(\C)C=O)CC[C@@]35C)C[C@]4(CCC(=O)NCCCC)[C@H]12	10	
C=C1C(=O)O[C@@H]2C[C@@H]3[C@]4(CC[C@]5(C)[C@@H]([C@H](C)CC/C=C(\C)C=O)CC[C@@]35C)C[C@]4(CCC(=O)N3C(=O)CCC3=O)[C@H]12	10	
C=C1C(=O)O[C@@H]2C[C@@H]3[C@]4(CC[C@]5(C)[C@@H]([C@H](C)CC/C=C(\C)COC(=O)c6ccccc6)CC[C@@]35C)C[C@]4(CCC(=O)OC)[C@H]12	10	
C=C1C(=O)O[C@@H]2C[C@@H]3[C@]4(CC[C@]5(C)[C@@H]([C@H](C)CC/C=C(\C)COC(=O)c6ccncc6)CC[C@@]35C)C[C@]4(CCC(=O)OC)[C@H]12	10	
C=C1C(=O)O[C@@H]2C[C@@H]3[C@]4(CC[C@]5(C)[C@@H]([C@H](C)CC/C=C(\C)COC(=O)c6ccc7ccccc7n6)CC[C@@]35C)C[C@]4(CCC(=O)OC)[C@H]12	10	
C=C1C(=O)O[C@H]2C[C@@H]3[C@@]4(CC[C@]5(C)[C@H]([C@@H](C)CC/C=C(\C)C=O)CC[C@@]35C)C[C@]4(CCC(=O)OC)[C@@H]12 [CORONALOLIDE METHYL ESTER]	10	
C=C1C(=O)O[C@@H]2C[C@@H]3[C@]4(CC[C@]5(C)[C@@H]([C@H](C)CC/C=C(\C)C=O)CC[C@@]35C)C[C@]4(CCC(=O)O)[C@H]12 [CORONALOLIDE]	85	
C=C1C(=O)O[C@@H]2C[C@@H]3[C@]4(CC[C@]5(C)[C@@H]([C@H](C)CC/C=C(\C)CO)CC[C@@]35C)C[C@]4(CCC(=O)OC)[C@H]12 [SOOTEPIN A]	10	
C=C1C(=O)O[C@@H]2C[C@@H]3[C@]4(CC[C@]5(C)[C@@H]([C@H](C)CCC=C(C)C)CC[C@@]35C)C[C@]4(CCC(=O)O)[C@H]12 [SOOTEPIN B]	100	inhibition [2]: Dose-dependent effect; inhibition [3]: Active; inhibition [4]: Dose-dependent effect; IC50 ([4]; 168 h): 4.46 µM; inhibition [5]: tde; inhibition [6]: inactive; Activity [7]: Dose-dependent effect; IC50 [7]: 1.2 µM; IC50 [8]: 11.2 µM; inhibition [8]: Dose-dependent effect; Activity [9]: inactive; inhibition [10]: Active
C=C(C)[C@@H]1CC[C@@H]2[C@]3(CC[C@]4(C)[C@@H]([C@H](C)CCC=C(C)C)CC[C@@]24C)C[C@]13CCC(=O)O [SOOTEPIN E]	92	
C=C1C(=O)O[C@@H]2C[C@@H]3[C@]4(CC[C@]5(C)[C@@H]([C@H](C)CCC=C(C)C)CC[C@@]35C)C[C@]4(CCC(=O)OC)[C@H]12 [TUBIFEROLIDE METHYL ESTER]	40	
